# Screening data deposited in PubChem by several laboratories.
# Rows were chosen to be rich in hits. Some 2% of all compounds tested hit in one or more screens of this group.
# TROY NFkB inh: TROY signaling inhibition. AID 1347056. Q293 LMP1-TROYcd NF-kB luciferase reporter, 4 h. actives 0.98% (n = 360,000). inhibition, % at 10 µM;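 active means compounds whose plate-normalised and pattern-corrected inhibition of the luciferase reporter signal at the single screening dose is 50% or more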
# XiGFP reactiv: X-chromosome reactivation activator; XiGFP mouse fibroblasts, % GFP-positive cells imaging, 3 d; cells co-treated with 5-aza-dC sensitizer; scaled so ellipticine positive control = 100%; AID 743238; activation, % at 7.58 µM; actives 0.055% (n = 360,000);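 active means mean normalized replicate activation at least 10% and every replicate at or above 10%; inconclusive means only one of the two criteria met; inactive means mean below 10% and not all replicates reach 10%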;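 further: 0% = median of on-plate neutral control wells and 100% = ellipticine 6 µM median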
#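 Material: XiGFP fibroblasts, SV40-immortalized; Buffer or medium: DMEM containing 5-aza-dC; Compound dosing: single point; Times: 3 days compound exposure.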
# LGR2 antag: inhibitors of bursicon-induced Drosophila LGR2 receptor cAMP signaling | actives 0.35% (n = 380,000) | inhibition, % at 9.99 µM | AID 720647 | HEK293 LGR2, CRE-luciferase, bursicon-stimulated, 4 h;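 active means drop in luminescence signal, shown as inhibition above about 50% in the replicate tests, limit read from the data, passing the limit was not always enough; inconclusive means probably only some replicates passing the limit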;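 further: agonist challenge used bursicon conditioned medium at about half maximal strength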
# CaV13 FRET inh: Disruptors of the CACNA1D IQ motif to Ca2+-dependent inactivation inhibitor domain association, primary screening, Förster resonance energy transfer in intact living …. inhibition, % at 12.3 µM. HEK cells, CFP/YFP FRET ICDI-IQ, plate reader, 10 min; percent FRET-ratio fall versus neutral wells. actives 0.098% (n = 340,000);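 active means mean replicate inhibition of at least 30% and at least 1% of replicates passing that level; inconclusive means only one of the two criteria is met; inactive means neither criterion is met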;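 further: 0% = median of the neutral control wells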
# TWEAK Fn14 block: inhibitors of TWEAK-Fn14 interaction signaling. TWEAK-stimulated Fn14 reporter cells, luciferase luminescence, 8 h. inhibition, % at 10 µM. actives 2% (n = 360,000). AID 1159606; in the data active means inhibition above about 50%
# Active calls of the source: *; ? = inconclusive; nt = no result given.
SMILES,TROY NFkB inh,XiGFP reactiv,LGR2 antag,CaV13 FRET inh,TWEAK Fn14 block
Cc1cc(OC(=O)N(C)C)nc2c1c(C)nn2C,-6,0,11,-2,-8
Cc1cccc(C)c1-n1nnnc1C(CCc1ccccc1)N1CCC2(CC1)C(=O)NCN2c1ccccc1 (stereo not drawn),67*,0,20,-9,31
O=C(Cc1cccnc1)N1CCCCN2[C@H](CO)[C@@H](c3ccc(/C=C/c4ccccc4)cc3)[C@H]2C1,nt,0,5,nt,nt
C[C@]12CC[C@H](O)C[C@H]1CC[C@@H]1[C@@H]2C[C@@H](O)[C@]2(C)[C@@H](C3=CC(=O)OC3)CC[C@]12O,47,0,80*,-5,56*
CC=Cc1ccc2n(c1=O)C[C@H]1[C@H](CO)[C@@H](C(=O)N(C)C)N[C@@H]21 (mixture of isomers),nt,0,-6,nt,nt
NC(N)=N/N=C/c1ccc(N(c2ccccc2)c2ccccc2)cc1,69*,0,52*,-2,12
C/C=C/c1ccc(C2[C@@H]3CN(C(=O)C4CC4)C[C@H]2N3)cc1 (stereo partly drawn),nt,0,21,nt,nt
CC(C)NC(=O)N1C[C@@H]2C(c3ccc(Br)cc3)[C@H](C1)N2CC1CC1 (stereo partly drawn),nt,0,nt,nt,nt
CC(N)C(=O)NC1C2C(=C(O)CC(O)C2O)C(=O)OC1(C)C(Cl)Cl (stereo not drawn),78*,0,99*,-6,96*
O=C(Cc1ccccc1)N1CC2(C1)[C@@H](c1ccccc1)[C@H](CO)N2Cc1cccc(F)c1,nt,0,nt,nt,nt
OCC1OC(n2cnc3cc(Cl)c(Cl)cc32)C(O)C1O (stereo not drawn),54*,0,19,-4,21
OC[C@H]1Nc2ccc(C#Cc3cccnc3)cc2[C@H]2NCC[C@H]21,nt,0,13,nt,nt
COC(=O)[C@@H]1[C@@H](CO)[C@@H]2Cn3c(ccc(-c4cccnc4)c3=O)[C@H]1N2S(=O)(=O)c1ccccc1F,nt,0,-5,nt,nt
CN(C)C(=O)Oc1ccc(Cl)c2ccccc12,-11,nt,nt,-6,-8
COCc1cc(OC(=O)N(C)C)nc2c1c(C)nn2C,57*,0,10,-5,-10
COC1C(O)C(C)OC(OC2CCC3(C)C(CCC4C3C(O)CC3(C)C(C5=CC(=O)OC5)CCC43O)C2)C1O (stereo not drawn),55*,0,90*,-2,86*
COc1ccc(-n2nnnc2C(c2cc3ccccc3o2)N2CCC(n3c(=O)[nH]c4ccccc43)CC2)cc1 (stereo not drawn),68*,0,76*,-7,103*
CC1CC(C)(O)CC(C(O)CC2CC(=O)NC(=O)C2)C1=O (stereo not drawn),80*,2,102*,-7,98*
CCCOC(=O)c1ccc(-[n+]2c(-c3ccccc3)cc(-c3ccccc3)cc2-c2ccccc2)cc1,24,1,-5,-5,62*
C=C1C(=O)O[C@H]2C[C@@H](C)[C@@H]3C=CC(=O)[C@@]3(C)C[C@H]12,nt,0,82*,-4,nt
Cc1ccc(OC(=O)N(C)C[C@@H]2OCc3ccccc3-c3c(n(C)c4ccccc34)C(=O)N([C@@H](C)CO)C[C@H]2C)cc1,nt,0,33,nt,nt
CC1CCOC(=O)C=CC=CC(=O)OC2CC3OC4C5OC5(C)C(O)CC4(COC(=O)C1O)C2(C)C31CO1 (stereo not drawn),86*,0,104*,-2,103*
Cc1nc2cc(OC(=O)N(C)Cc3cccc(-c4ccncc4)c3)ccc2s1,66*,nt,nt,nt,93*
CSCCC(c1nnnn1-c1c(C)cccc1C)N1CCC2(CC1)C(=O)NCN2c1ccccc1 (stereo not drawn),35,0,?,-8,30
C=C1C(=O)O[C@H]2[C@H]1[C@H](OC(=O)CC(=O)O[C@@H]1C[C@@H](C)[C@@H]3C=CC(=O)[C@@]3(C)[C@H]3OC(=O)C(=C)[C@H]13)C[C@@H](C)[C@H]1C=CC(=O)[C@]12C,-15,0,-7,-9,17
SMILES,TROY NFkB inh,XiGFP reactiv,LGR2 antag,CaV13 FRET inh,TWEAK Fn14 block
O=C1CNC[C@@H]2[C@@H](c3ccc(Br)cc3)[C@@H](CO)N12,nt,0,6,nt,nt
Cc1ccc(OCCOc2cccc(C=C3C(=O)NC(=O)NC3=O)c2)c(C)c1,-70,0,77*,-20,89*
COC(=O)C1=C(c2ccc(F)cc2OCc2ccccc2)C[C@@H]2CC[C@H]1N2C(=O)N1CCC(O)(c2ccc(Cl)cc2)CC1,-2,-1,8,-4,56*
CCOC(=O)c1c(N)n(Cc2ccc(OC)cc2)c2nc3ccccc3nc12,nt,nt,4,-4,nt
CN(Cc1cccc(-c2ccncc2)c1)C(=O)Oc1ccccc1Cl,49,nt,nt,nt,75*
N#Cc1cccc(-c2ccc([C@@H]3[C@@H](CO)N4CCCCN(C(=O)Cc5ccccc5)C[C@H]34)cc2)c1,nt,0,-13,nt,nt
COc1cccc(CN2CC3(C2)[C@H](c2ccccc2)[C@H](CO)N3C(=O)Cc2ccccc2)c1,nt,0,-14,nt,nt
COC(=O)[C@@H]1[C@@H](CO)[C@@H]2Cn3c(ccc(-c4ccccc4F)c3=O)[C@H]1N2Cc1ccncc1,nt,1,-18,nt,nt
COc1cccc(-n2c(C)nc3ccccc3c2=O)c1,-19,nt,nt,-4,67*
COC(=O)[C@@H]1[C@@H](CO)[C@@H]2Cn3c(ccc(-c4cccc(F)c4)c3=O)[C@H]1N2Cc1ccncc1,nt,0,-11,nt,nt
COC(=O)C1CN(C#N)N(c2ccc(Cl)cc2)C12c1ccccc1-c1ccccc12 (stereo not drawn),90*,nt,100*,nt,92*
N#Cc1c(Br)n(C2OC(CO)C(O)C2O)c2ncnc(N)c12 (stereo not drawn),11,0,31,-6,49
COCCCNC(=O)c1c(N)n(Cc2ccco2)c2nc3ccccc3nc12,6,0,5,-12,19
Oc1ccccc1Cl,3,nt,24,nt,3
Oc1ccccc1-[n+]1c(-c2ccccc2)cc(-c2ccccc2)cc1-c1ccccc1,-1,0,2,-5,-4
CC12CC[C@H]3[C@@H](CCC4(O)C[C@H](O)CCC34/C=N/NC(=O)Cc3ccccc3)C1(O)CCC2C1=CC(=O)OC1 (stereo partly drawn),7,0,5,-2,-12
CC(C)CNC(=O)c1c(N)n(Cc2ccc3c(c2)OCO3)c2nc3ccccc3nc12,63*,nt,nt,-3,27
CN(Cc1cccc(-c2ccncc2)c1)C(=O)Oc1ccccc1Cc1ccccc1,66*,nt,nt,nt,93*
C=C1C(=O)O[C@@H]2C[C@@H](C)[C@@H]3C4OC4C(=O)[C@@]3(C)[C@@H](O)[C@H]12 (stereo partly drawn),15,2,85*,-6,97*
CC=Cc1ccc2n(c1=O)C[C@H]1[C@H](CO)[C@@H](C(=O)OC)[C@@H]2N1CC1CCOCC1 (mixture of isomers),nt,0,-9,nt,nt
